Screens (PubChem BioAssay)
An excerpt weighted towards active compounds, which were near 27% of everything screened.
Cav32 inh = inhibitors of human Cav3.2 T-type calcium channel; O95180; 100,000 compounds, 4% hits; Cav3.2-expressing cells, Fluo-4 calcium fluorescence FDSS; hits give low values; B-score at 10 µM;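 active means single-dose well whose peak fluorescence ratio is a statistical outlier from its plate by either plate-standardised score or position-corrected B-score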
CYP2C9 inh = human CYP2C9 inhibition; CYP2C9 Supersomes, luciferin-H conversion, luminescence; inhibition, % at 5 µM; 96,000 compounds, 20% hits;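 active means blocking of liver enzyme CYP2C9 beyond about 50% at 5 µM, limit read from the data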
CYP2C19 inhib = blocks human cytochrome P450 2C19. CYP2C19 Supersomes, luciferin-H EGE luminescence, 30 min. 96,000 compounds, 21% hits. P33261. AID 778. inhibition, % at 5 µM;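 active means CYP2C19 inhibition above a set limit at 5 µM in the primary screen, cut at about 50% in these data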;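 further: plate controls were negative control wells for no effect and 2.5 mM tranylcypromine positive control for full effect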
Rev-RRE block = inhibitors of HIV-1 Rev-RRE RNA interaction; 97,000 compounds, 0.79% hits; Rev peptide-RRE RNA binding, FRET; AID 704; inhibition, % at 8 µM; P05866;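 active means inhibition above the screen-wide mean plus 3 SD, cut at about 35% in these data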;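 further: 0% = median DMSO wells and 100% = median Neomycin B control wells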
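Test system: labelled RRE RNA duplex and labelled Rev peptide. Times: 5 min compound–RNA preincubation, then 15 min with peptide, 25 °C. Doses: single-dose 8 µM. Measured by: FRET, excitation 480 nm, emission 540 nm donor and 671 nm acceptor. Measure: % inhibition of FRET ratio versus controls.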
CYP2C19 act = activators of human cytochrome P450 2C19; P33261; recombinant CYP2C19, luciferin-H EGE luminescence; hits give high values; 0 = fully inhibited enzyme, 1 = untreated enzyme; activation factor at 5 µM; 96,000 tested, under 10 active;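 active means activation factor of at least 2 at 5 µM in the primary screen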;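 further: 0 = wells with 2.5 mM tranylcypromine and 1 = vehicle-only wells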
CYP2C9 activ = activators of human CYP2C9 | recombinant CYP2C9, luciferin-H conversion, luminescence; hits give high values; factor 1 = untreated enzyme, 0 = blocked | activation factor at 5 µM | 96,000 compounds, 1.4% hits | AID 1024;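 active means activation factor of 2 or more for CYP2C9 at a 5 µM dose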;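 further: 0 = sulfaphenazole-blocked wells and 1 = vehicle-only wells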
* hit, by the source's call.

Screening COc1ccc(/C=N/NC2=NCCCCC2)cc1 returned Cav32 inh 0.39, CYP2C9 inh 11, CYP2C19 inhib 8, Rev-RRE block 0, CYP2C19 act 0.9 and CYP2C9 activ 0.9.
For O=C(/C=C/c1ccc2ccccc2c1)c1ccoc1 the results were Cav32 inh 0.32, CYP2C9 inh 34, CYP2C19 inhib 58*, Rev-RRE block 3, CYP2C19 act 0.4 and CYP2C9 activ 0.7.
Screening CCN(CCNS(=O)(=O)c1ccc2c(c1)oc(=O)n2C)c1ccccc1 returned Cav32 inh 0.015, CYP2C9 inh -86, CYP2C19 inhib 65*, Rev-RRE block 2, CYP2C19 act 0.3 and CYP2C9 activ 1.9.
`CO/N=C(\Cn1ncc(N2CCCC2)c(Br)c1=O)c1ccc(Cl)cc1` gave Cav32 inh -2.1, CYP2C9 inh 86*, CYP2C19 inhib 89*, Rev-RRE block 8, CYP2C19 act 0.1 and CYP2C9 activ 0.1.
For COc1ccc(CSc2nnc(C)n2N)cc1 the results were Cav32 inh 0.36, CYP2C9 inh -14, CYP2C19 inhib -10, Rev-RRE block 47*, CYP2C19 act 1.1 and CYP2C9 activ 1.1.
`CCn1cc(-c2nnnn2-c2ccc(Cl)cc2)c(=O)c2ccccc21` gave Cav32 inh 0.028, CYP2C9 inh -15, CYP2C19 inhib 9, Rev-RRE block 6, CYP2C19 act 0.9 and CYP2C9 activ 1.1.
`c1ccc(CSc2nnnn2-c2ccc3c(c2)OCCO3)nc1` gave Cav32 inh 1.5, CYP2C9 inh 41, CYP2C19 inhib 90*, Rev-RRE block 3, CYP2C19 act 0.1 and CYP2C9 activ 0.6.
For CN(C(=O)CSC1=Nc2ccccc2C2=NC(c3ccccc3)C(=O)N12)C1CCCCC1 (configuration not stated) the results were Cav32 inh 1.8, CYP2C9 inh 41, CYP2C19 inhib 16, Rev-RRE block 6, CYP2C19 act 0.8 and CYP2C9 activ 0.6.
COC(=O)C12CC3CC(C1)CC(n1cnc(Cl)n1)(C3)C2 was read as Cav32 inh 0.79 and Rev-RRE block 3.
For CCS(=O)(=O)N1CCCC(C(=O)NC2CCC(C)CC2)C1 (configuration not stated) the results were Cav32 inh 0.011, CYP2C9 inh 1, CYP2C19 inhib 27, Rev-RRE block -2, CYP2C19 act 0.7 and CYP2C9 activ 1.
Screening O=C1CC(c2ccc(F)cc2)Cc2nc(N3CCN(c4ccccc4)CC3)ncc21 (configuration not stated) returned Cav32 inh 0.9, CYP2C9 inh 26, CYP2C19 inhib 6, Rev-RRE block 6, CYP2C19 act 0.9 and CYP2C9 activ 0.7.
Clc1cccc(-c2nc(NCc3cccnc3)c3ccccc3n2)c1 was read as Cav32 inh -0.83, CYP2C9 inh 37, CYP2C19 inhib 4, Rev-RRE block 7, CYP2C19 act 1 and CYP2C9 activ 0.6.
Screening C=CCNC(=O)c1onc(CSc2cc(C)ccc2C)c1C(=O)O returned Cav32 inh 1.3, CYP2C9 inh 77*, CYP2C19 inhib 9, Rev-RRE block 0, CYP2C19 act 0.9 and CYP2C9 activ 0.2.
`CC1=C(C(=O)OCc2ccccc2)C(c2ccsc2)C(C#N)=C(N)O1` (configuration not stated) gave Cav32 inh -0.89 and Rev-RRE block 12.
CCN(CC)c1ccc(NS(=O)(=O)c2ccc3c(c2)oc(=O)n3C)c(C)c1 was read as Cav32 inh -0.24, CYP2C9 inh 53*, CYP2C19 inhib 84*, Rev-RRE block 0, CYP2C19 act 0.2 and CYP2C9 activ 0.5.
`O=C(Nc1c(F)cc(F)cc1Br)c1cc(-c2ccco2)on1` gave Cav32 inh -1.3, CYP2C9 inh -97, CYP2C19 inhib -16, Rev-RRE block 7, CYP2C19 act 1.2 and CYP2C9 activ 2*.
Screening CCCCNc1ccc(C(CC(N)=O)NC(=O)Cc2ccc(Br)cc2)cc1[N+](=O)[O-] (configuration not stated) returned Cav32 inh -0.18.
Cc1nc2nc(COc3ccccc3)[nH]n2c(=O)c1Cl was read as Cav32 inh 0.098, CYP2C9 inh 75*, CYP2C19 inhib 31, Rev-RRE block 6, CYP2C19 act 0.7 and CYP2C9 activ 0.3.
For CN1C(=O)OC(C)(C)C1=O the results were Cav32 inh 1.1.
For CSc1nc2cc(Cl)ccc2s1 the results were Cav32 inh 0.26, CYP2C9 inh 7, CYP2C19 inhib 0, Rev-RRE block 6, CYP2C19 act 1 and CYP2C9 activ 0.9.
For Cc1ccccc1NC(=O)C1C2CCCC1C2c1ccccc1 (configuration not stated) the results were Cav32 inh -0.45, CYP2C9 inh 16, CYP2C19 inhib 37, Rev-RRE block 6, CYP2C19 act 0.6 and CYP2C9 activ 0.8.
`Cc1cc(C(=O)NCc2cc(C)n(C)n2)sc1-c1ccccc1` gave Cav32 inh 0.052, CYP2C9 inh 9, CYP2C19 inhib 59*, Rev-RRE block 3, CYP2C19 act 0.4 and CYP2C9 activ 0.9.
CCCC1=C(C(=O)OCC)C(c2cccs2)C(C#N)=C(N)O1 (configuration not stated) was read as Cav32 inh -1.9, CYP2C9 inh 67*, CYP2C19 inhib 79*, Rev-RRE block 21, CYP2C19 act 0.2 and CYP2C9 activ 0.3.
For CCOC(=O)N1N=C(c2ccccc2)CC1(O)C(F)(F)F (configuration not stated) the results were CYP2C9 inh 19, CYP2C19 inhib 23, Rev-RRE block -1, CYP2C19 act 0.8 and CYP2C9 activ 0.8.
Screening O=C(CN1CCN(c2ncc(C(F)(F)F)cc2Cl)CC1)N1CCN(c2ncc(C(F)(F)F)cc2Cl)CC1 returned Cav32 inh -3.2*, CYP2C9 inh 82*, CYP2C19 inhib 62*, Rev-RRE block 3, CYP2C19 act 0.4 and CYP2C9 activ 0.2.
Cc1cc(C)c2c3c(sc2n1)C(=O)N(Cc1ccccc1)CC(=O)N3 was read as Cav32 inh 0.47, CYP2C9 inh 10, CYP2C19 inhib 30, Rev-RRE block 6, CYP2C19 act 0.7 and CYP2C9 activ 0.9.
For NC(=O)CC(NC(=O)c1cccc(Br)c1)c1ccc(N2CCC(N3CCCC3)CC2)c([N+](=O)[O-])c1 (configuration not stated) the results were Cav32 inh -0.29.
CCOc1cc(/C=N/O)cc(Br)c1OCC was read as Cav32 inh -1.9 and Rev-RRE block 7.
Cc1ccc(C)c2[nH]c(=O)c(CN(CC3CCCO3)S(=O)(=O)c3ccc4c(c3)OCCO4)cc12 (configuration not stated) was read as Cav32 inh -0.4, CYP2C9 inh 61*, CYP2C19 inhib 21, Rev-RRE block 2, CYP2C19 act 0.8 and CYP2C9 activ 0.4.
For CCCCN(C(=O)NC(=O)C1=C(N2CCOCC2)/C(=C/c2ccccc2)CC1)S(C)(=O)=O the results were CYP2C9 inh 78*, CYP2C19 inhib 79*, CYP2C19 act 0.2 and CYP2C9 activ 0.2.
`CCc1ccc2[nH]c(=O)c(CN(Cc3ccc(F)cc3)C(c3nnnn3CCN3CCOCC3)C(C)C)cc2c1` (configuration not stated) gave CYP2C9 inh -1, CYP2C19 inhib 8, Rev-RRE block 7, CYP2C19 act 0.9 and CYP2C9 activ 1.
